# Measurements: ChEMBL document CHEMBL1134286, “Novel erythromycin derivatives with aryl groups tethered to the C-6 position are potent protein synthesis inhibitors and active against multidrug-resistant respiratory pathogens” (J Med Chem, 2001)
# Legend:
# Format in all cases: functional
# [1] = Minimum inhibitory concentration against Streptococcus pyogenes 930MLSB
# Outline: (§1)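 MICs were determined by agar dilution following National Committee for Clinical Laboratory Standards recommendations. Values are in µg/mL.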
# [2] = test system: Streptococcus pneumoniae; experiment: Minimum inhibitory concentration against Streptococcus pneumoniae ATCC 6303 Ery-S; outline: as §1
# [3] = Minimum inhibitory concentration against Streptococcus pyogenes PIU2548 efflux; outline: as §1
# [4] = test system: Staphylococcus aureus; experiment: Minimum inhibitory concentration against Staphylococcus aureus A 5177 MLSB-i; outline: as §1
# [5] = test system: Staphylococcus aureus; experiment: Minimum inhibitory concentration against Staphylococcus aureus ATCC 6538PEry-S; settings: ATCC 6538P; outline: as §1
# [6] = test system: Staphylococcus aureus; experiment: Minimum inhibitory concentration against Staphylococcus aureus A 5278 MLSB-c; outline: as §1
# [7] = Minimum inhibitory concentration against Haemophilus influenzae DILL Amp-R; outline: as §1
# [8] = Minimum inhibitory concentration against Streptococcus pyogenes EES 61 Ery-S; outline: as §1
# [9] = test system: Streptococcus pneumoniae; experiment: Minimum inhibitory concentration against Streptococcus pneumoniae 5649 efflux; outline: as §1
# [10] = Minimum inhibitory concentration against Streptococcus pneumoniae 5737 MLSB; outline: as §1
SMILES,MIC [1] [µg/mL],MIC [2] [µg/mL],MIC [3] [µg/mL],MIC [4] [µg/mL],MIC [5] [µg/mL],MIC [6] [µg/mL],MIC [7] [µg/mL],MIC [8] [µg/mL],MIC [9] [µg/mL],MIC [10] [µg/mL]
C=CCO[C@]1(C)C[C@@H](C)C(=O)[C@H](C)[C@H]2NC(=O)O[C@]2(C)[C@@H](CC)OC(=O)[C@H](C)[C@@H](O[C@H]2C[C@@](C)(OC)[C@@H](O)[C@H](C)O2)[C@H](C)[C@H]1O[C@@H]1O[C@H](C)C[C@H](N(C)C)[C@H]1O,> 128,0.03,8,0.78,0.2,> 100,2,0.03,2,> 128
CC[C@H]1OC(=O)[C@H](C)C(=O)[C@H](C)[C@@H](O[C@@H]2O[C@H](C)C[C@H](N(C)C)[C@H]2O)[C@](C)(OCCNCc2ccncc2)C[C@@H](C)C(=O)[C@H](C)[C@@H](O)[C@]1(C)O,> 100,0.25,1.56,3.1,6.2,> 100,32,0.39,2,> 128
CC[C@H]1OC(=O)[C@H](C)C(=O)[C@H](C)[C@@H](O[C@@H]2O[C@H](C)C[C@H](N(C)C)[C@H]2O)[C@](C)(OCCNCc2ccccc2)C[C@@H](C)C(=O)[C@H](C)[C@H]2NC(=O)O[C@@]21C,> 128,0.03,2,0.39,0.2,> 100,2,0.03,2,> 128
CC[C@H]1OC(=O)[C@H](C)C(=O)[C@H](C)[C@@H](O[C@@H]2O[C@H](C)C[C@H](N(C)C)[C@H]2O)[C@](C)(OCCNCCCCc2ccccc2)C[C@@H](C)C(=O)[C@H](C)[C@H]2NC(=O)O[C@@]21C,> 128,0.03,2,0.2,0.39,> 100,4,0.125,2,16
CC[C@H]1OC(=O)[C@H](C)C(=O)[C@H](C)[C@@H](O[C@@H]2O[C@H](C)C[C@H](N(C)C)[C@H]2O)[C@](C)(OCCNCc2ccnc3ccccc23)C[C@@H](C)C(=O)[C@H](C)[C@@H](O)[C@]1(C)O,> 128,0.25,4,3.1,3.1,> 100,32,0.25,0.5,> 128
CC[C@H]1OC(=O)[C@H](C)C(=O)[C@H](C)[C@@H](O[C@@H]2O[C@H](C)C[C@H](N(C)C)[C@H]2O)[C@](C)(OC/C=C/c2cnc3ccccc3c2)C[C@@H](C)C(=O)[C@H](C)[C@H]2N(OC)C(=O)O[C@]12C,64,0.06,0.5,0.1,0.1,> 100,8,0.03,0.5,64
C=CCO[C@]1(C)C[C@@H](C)C(=O)[C@H](C)[C@H]2N(C)C(=O)O[C@]2(C)[C@@H](CC)OC(=O)[C@H](C)C(=O)[C@H](C)[C@H]1O[C@@H]1O[C@H](C)C[C@H](N(C)C)[C@H]1O,> 128,0.5,2,6.2,6.2,> 100,> 128,0.5,0.5,> 128
CC[C@H]1OC(=O)[C@H](C)C(=O)[C@H](C)[C@@H](O[C@@H]2O[C@H](C)C[C@H](N(C)C)[C@H]2O)[C@](C)(OCCNCCCc2ccccc2)C[C@@H](C)C(=O)[C@H](C)[C@H]2NC(=O)O[C@@]21C,64,0.03,2,0.2,0.2,> 100,4,0.03,0.5,16

# More lines, now with the values ahead:
MIC [1] [µg/mL],MIC [2] [µg/mL],MIC [3] [µg/mL],MIC [4] [µg/mL],MIC [5] [µg/mL],MIC [6] [µg/mL],MIC [7] [µg/mL],MIC [8] [µg/mL],MIC [9] [µg/mL],MIC [10] [µg/mL],SMILES
32,1,2,1.56,1.56,> 100,64,0.5,2,32,CC[C@H]1OC(=O)[C@H](C)C(=O)[C@H](C)[C@@H](O[C@@H]2O[C@H](C)C[C@H](N(C)C)[C@H]2O)[C@](C)(OC/C=C/c2ccc(Cl)cc2)C[C@@H](C)C(=O)[C@H](C)[C@@H](O)[C@]1(C)O
8,0.03,1,3.1,0.2,> 100,2,0.03,1,8,CC[C@H]1OC(=O)[C@H](C)[C@@H](O[C@H]2C[C@@](C)(OC)[C@@H](O)[C@H](C)O2)[C@H](C)[C@@H](O[C@@H]2O[C@H](C)C[C@H](N(C)C)[C@H]2O)[C@](C)(OC/C=C/c2cnc3ccccc3c2)C[C@@H](C)C(=O)[C@H](C)[C@H]2NC(=O)O[C@@]21C
32,0.008,0.25,0.1,0.1,> 100,4,0.008,0.25,8,CC[C@H]1OC(=O)[C@H](C)C(=O)[C@H](C)[C@@H](O[C@@H]2O[C@H](C)C[C@H](N(C)C)[C@H]2O)[C@](C)(OC/C=C/c2cccc3cnccc23)C[C@@H](C)C(=O)[C@H](C)[C@H]2NC(=O)O[C@@]21C
64,0.03,2,0.2,0.2,> 100,4,0.03,1,128,CC[C@H]1OC(=O)[C@H](C)C(=O)[C@H](C)[C@@H](O[C@@H]2O[C@H](C)C[C@H](N(C)C)[C@H]2O)[C@](C)(OC/C=C/c2ccnc3ccccc23)C[C@@H](C)C(=O)[C@H](C)[C@H]2NC(=O)O[C@@]21C
64,0.015,0.5,0.1,0.1,> 100,2,0.015,0.25,64,CC[C@H]1OC(=O)[C@H](C)C(=O)[C@H](C)[C@@H](O[C@@H]2O[C@H](C)C[C@H](N(C)C)[C@H]2O)[C@](C)(OC/C=C/c2cnc3ccccc3c2)C[C@@H](C)C(=O)[C@H](C)[C@H]2N(N)C(=O)O[C@]12C
16,0.03,2,0.1,0.1,> 100,2,0.03,2,4,CC[C@H]1OC(=O)[C@H](C)C(=O)[C@H](C)[C@@H](O[C@@H]2O[C@H](C)C[C@H](N(C)C)[C@H]2O)[C@](C)(OCCNCc2cnc3ccccc3c2)C[C@@H](C)C(=O)[C@H](C)[C@H]2NC(=O)O[C@@]21C
64,0.06,4,3.1,0.2,> 100,8,0.06,4,128,CC[C@H]1OC(=O)[C@H](C)[C@@H](O[C@H]2C[C@@](C)(OC)[C@@H](O)[C@H](C)O2)[C@H](C)[C@@H](O[C@@H]2O[C@H](C)C[C@H](N(C)C)[C@H]2O)[C@](C)(OC/C=C/c2cnc3ccccc3c2)C[C@@H](C)C(=O)[C@H](C)[C@@H](O)[C@]1(C)O
4,0.03,2,0.1,0.1,> 100,4,0.03,4,8,CC[C@H]1OC(=O)[C@H](C)C(=O)[C@H](C)[C@@H](O[C@@H]2O[C@H](C)C[C@H](N(C)C)[C@H]2O)[C@](C)(OC/C=C/c2ccc3[nH]cnc3c2)C[C@@H](C)C(=O)[C@H](C)[C@H]2NC(=O)O[C@@]21C
4,0.015,2,0.2,0.2,> 100,4,0.015,2,1,CC[C@H]1OC(=O)[C@H](C)C(=O)[C@H](C)[C@@H](O[C@@H]2O[C@H](C)C[C@H](N(C)C)[C@H]2O)[C@](C)(OC/C=C/c2cnc3nccnc3c2)C[C@@H](C)C(=O)[C@H](C)[C@H]2NC(=O)O[C@@]21C
64,1,2,1.56,1.56,> 100,128,0.25,2,128,CC[C@H]1OC(=O)[C@H](C)C(=O)[C@H](C)[C@@H](O[C@@H]2O[C@H](C)C[C@H](N(C)C)[C@H]2O)[C@](C)(OC/C=C/c2ccc(OC)cc2)C[C@@H](C)C(=O)[C@H](C)[C@@H](O)[C@]1(C)O
4,0.004,0.25,0.05,0.05,> 100,2,0.008,0.25,0.5,CC[C@H]1OC(=O)[C@H](C)C(=O)[C@H](C)[C@@H](O[C@@H]2O[C@H](C)C[C@H](N(C)C)[C@H]2O)[C@](C)(OC/C=C/c2cnc3sccc3c2)C[C@@H](C)C(=O)[C@H](C)[C@H]2NC(=O)O[C@@]21C
8,0.004,0.125,0.1,0.1,> 100,2,0.004,0.25,64,CC[C@H]1OC(=O)[C@H](C)C(=O)[C@H](C)[C@@H](O[C@@H]2O[C@H](C)C[C@H](N(C)C)[C@H]2O)[C@](C)(OC/C=C/c2cncc3ccccc23)C[C@@H](C)C(=O)[C@H](C)[C@H]2NC(=O)O[C@@]21C
